T cruzi repl: blocks replication of Trypanosoma cruzi | T. cruzi beta-gal in NIH3T3, luminescence, 90 h | AID 1885 | inhibition, % (no concentration beside the values) | actives 1.4% (n = 300,000);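 active = mean inhibition across valid replicates above about 55%, limit read from the data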;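 also: signal also drops with host cell toxicity which is not excluded here; 0% = plate median of DMSO wells and 100% = zero luminescence signal; higher percent means less beta-gal luminescence so fewer parasites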
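Assay system: NIH/3T3 host cells with β-galactosidase reporter T. cruzi; input: 5,000 host fibroblasts per well; compound: single 50 nL compound addition per well in DMSO; timing: ≥90 h infection period, 3 h prior cell attachment; measured by: GalScreen β-gal luminescence, detergent lysis, 60 min; evaluation: percent inhibition of parasite-derived β-gal signal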
Beta cell apopt: blocks beta cell apoptosis; INS-1E cytokine-induced death, ATP luminescence, 48 h; percent of positive-control rescue, neutral wells zero; protection from apoptosis, % (no concentration beside the values); actives 0.8% (n = 300,000);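 active = Every replicate reaches about 75%, or at least half do and their mean reaches it too, limit read from the data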;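 also: 0% = cytokine-treated negative control wells and 100% = positive control rescue; higher means more ATP so stronger rescue from cytokine killing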
CSC inhib: cancer stem cell inhibition; actives 1.1% (n = 300,000); cancer stem cell-like cells viability, luminescence; inhibition, % at 7.5 µM; AID 2717; in the data active = inhibition above about 75%; tested in HMLE shEcad cells
CHOP inhibitor: inhibitors of CHOP induction in ER stress response. CHO-K1 CHOP-promoter luciferase, tunicamycin-induced, 15-18 h. inhibition, % at 10 µM. actives 3.8% (n = 220,000);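 active = compounds that reduced the stress-induced luciferase reporter signal by more than about 70% of percent inhibition, limit read from the data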;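 also: 0% = tunicamycin plus vehicle and 100% = wells without tunicamycin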
NR3A LBD binder: NR3A (human) ligand-binding domain modulation | NR3A LBD differential scanning fluorimetry, Tm shift; 0% = protein alone, 100% = glycine-bound protein | Tm shift relative to glycine control, % at 25 µM | actives 2.5% (n = 340,000) | AID 1259313;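 active = melting temperature shift of at least 10% of the positive control shift, at one fixed dose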
PREPL inh: inhibits the human prolyl oligopeptidase-like enzyme; inhibition, % at 5.96 µM; recombinant PREPL, fluorescence polarization activity-based probe; actives 0.68% (n = 320,000); Q4J6C6;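 also: 0% = enzyme with DMSO and 100% = wells lacking enzyme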
Target sequence (Q4J6C6 whole entry, looked up): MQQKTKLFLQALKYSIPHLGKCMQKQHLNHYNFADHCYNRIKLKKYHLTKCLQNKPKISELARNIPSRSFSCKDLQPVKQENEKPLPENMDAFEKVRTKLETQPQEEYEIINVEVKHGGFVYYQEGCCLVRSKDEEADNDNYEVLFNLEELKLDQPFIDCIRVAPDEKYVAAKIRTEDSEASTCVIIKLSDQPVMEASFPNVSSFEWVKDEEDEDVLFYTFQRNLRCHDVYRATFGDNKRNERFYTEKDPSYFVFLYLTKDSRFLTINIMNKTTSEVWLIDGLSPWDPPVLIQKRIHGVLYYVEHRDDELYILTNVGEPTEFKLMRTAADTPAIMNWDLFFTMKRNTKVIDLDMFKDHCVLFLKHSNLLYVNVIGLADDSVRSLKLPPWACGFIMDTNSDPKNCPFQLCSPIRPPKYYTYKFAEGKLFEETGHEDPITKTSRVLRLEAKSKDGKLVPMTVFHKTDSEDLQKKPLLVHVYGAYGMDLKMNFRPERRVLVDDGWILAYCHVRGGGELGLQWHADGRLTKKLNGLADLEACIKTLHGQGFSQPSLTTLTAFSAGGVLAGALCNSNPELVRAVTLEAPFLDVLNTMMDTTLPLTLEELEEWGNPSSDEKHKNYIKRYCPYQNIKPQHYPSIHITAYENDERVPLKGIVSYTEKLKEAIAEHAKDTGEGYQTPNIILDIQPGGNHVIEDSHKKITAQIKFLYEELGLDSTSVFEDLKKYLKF
PREPL confirm: confirmation of human PREPL enzyme inhibitors. shares compounds with PREPL inh. recombinant PREPL, fluorescence polarization activity probe. inhibition, % at 5.96 µM. actives 67% (n = 2,000). AID 2803;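 also: 0% = protein with DMSO and 100% = wells lacking protein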
* hit, by the source's call; ? = inconclusive; . = not tested or not shown. Compounds with a hit are over-represented: about 6.7% of the library has one in this group of screens. Rule as the data show it, unless noted: active = inhibition above about 43%; inactive = the rest.

SMILES	T cruzi repl	Beta cell apopt	CSC inhib	CHOP inhibitor	NR3A LBD binder	PREPL inh	PREPL confirm
O=C(NN1C(=O)C2C3CCC(O3)C2C1=O)c1ccc(Cl)cc1 (centres undefined)	-4	-7	-5	8	-2	3	.
CC(/C=C/c1ccco1)=N/NC(=O)c1ccc(C)nc1	-25	.	-2	2	8	60*	17
CCOc1cc(/C=C2/SC(=S)N(CC(=O)O)C2=O)ccc1OC(=O)c1cccs1	-3	-7	-5	-7	6	65*	67*
CCOC(=O)CCCSc1nnc(CCCCCN2C(=O)c3cccc4cccc(c34)C2=O)o1	15	-4	-1	-6	2	7	.
CC(C)c1nnc(NC(=O)CCC(=O)N2CCN(c3ccc(Cl)cc3)CC2)s1	5	.	-21	.	0	43*	43
COc1ccc(C(=O)Nc2ccc(NC(=O)c3cc(OC)c(OC)c(OC)c3)cn2)cc1	14	-7	0	.	1	-6	.
Cc1cc(NC(=O)c2cccc(S(=O)(=O)N3CCCCC3)c2)no1	-3	-2	-3	.	1	12	.
O=C(Cn1nc(CNc2ccc(Br)cc2)[n+]2c1CCCCC2)c1ccc([N+](=O)[O-])cc1	27	-2	10	2	3	62*	44*
CN1CCN(c2ccc(NC(=O)COc3ccccc3Cl)cc2)CC1	21	7	36	13	1	44*	42
CCOc1cc(/C=C2/C(=N)N3C(=NC2=O)SN=C3S(C)(=O)=O)ccc1OC(=O)c1ccco1	-4	3	-15	.	-3	52*	71*
Cc1ccc(C)c(N2CCN(C(=S)Nc3ccc4nc(N5CCN(C)CC5)cc(C)c4c3)CC2)c1	51	5	?	77*	0	53*	37
CCOc1cc(/C=C2\C(=O)N(c3ccc(C(N)=O)cc3)N=C2C)ccc1OC(=O)c1cccs1	7	-5	-15	-26	0	58*	91*
CCN1C(=O)[C@H]2[C@@H](c3ccc(-c4ccc(F)cc4)cc3)N3CCCC[C@@]3(C(=O)OC)[C@H]2C1=O	23	-1	21	.	-2	45*	40
Cc1[nH]c2ccc(C(=O)NCCN3CCCCCC3)cc2c1C	-1	0	.	.	-1	61*	32
CCOc1ccc(C(=O)n2cc(C(=O)OC)c3ccccc32)cc1	-2	.	32	.	-3	-1	.
CCN(CC)c1ccc(-c2nn3c(-c4n[nH]c5c4CCC5)nnc3s2)cc1	40	42	56	.	-5	79*	68*
O=c1c2c3c(sc2nc(NCCO)n1CCc1ccccc1)CCCCC3	46	-4	.	54	2	164*	40
COc1ccc(N2CCN(c3ccc4nnc(CCC(=O)Nc5ccc(C)cc5)n4n3)CC2)cc1	7	-8	-9	.	1	59*	60*
COc1ccc(CCN2Cc3c(N)cccc3C2=O)cc1OC	-10	-1	-9	.	-2	4	.
CCn1cc([N+](=O)[O-])c(C(=O)N2N=C(c3ccc(O)c(OC)c3)CC2c2ccccc2O)n1 (centres undefined)	16	-4	12	35	-13	4	.
CCOc1cc(/C=C2\C(=N)N3N=C(N4CCCCC4)SC3=NC2=O)ccc1OC(=O)c1ccco1	-5	5	-2	.	-30	51*	59*
O=C(O)C1Nc2c(O)cc(Cl)c([N+](=O)[O-])c2C2C=CCC12 (centres undefined)	-4	6	-8	10	5	94*	22
Cc1ccc(Sc2cnn(-c3ccccc3)c(=O)c2Cl)cc1	-17	6	.	64	-1	46*	38
COc1ccc(NC(=O)CN(C)C(=O)C(C)Oc2ccc(Br)cc2)cc1 (centres undefined)	0	-2	-8	.	7	-18	.
Cc1ccc(NC(=O)C2CCCC2)cc1Cl	-7	.	.	.	-1	-12	.
SMILES	T cruzi repl	Beta cell apopt	CSC inhib	CHOP inhibitor	NR3A LBD binder	PREPL inh	PREPL confirm
Cc1cc(OCC(=O)Nc2ccc(N3CCN(C)CC3)cc2)ccc1Cl	0	4	39	.	0	70*	56*
c1cncc(N=c2scc(-c3cccc4ccccc34)n2CCCn2ccnc2)c1	47	-1	0	21	-5	53*	54*
O=C(Cc1ccsc1)Nc1ccccc1F	-11	-5	.	.	0	16	.
O=C(CSc1nc(O)cc(=O)n1-c1ccc(Cl)c(Cl)c1)Nc1ccc(Cl)cc1Cl	0	.	-4	.	-4	-7	.
Cc1ccc(-c2csc(=Nc3cccnc3)n2CCCn2ccnc2)cc1C	64*	0	-21	62	-8	47*	57*
CCOC(CCNC(=O)c1cn(CC(C)C)c(=O)c2c1c1ccccc1n2C)OCC	9	1	9	.	3	4	.
CCOC(=O)c1ccc(N2C(=O)c3cccc4c(C(=O)O)ccc(c34)C2=O)cc1	-16	-1	-3	.	1	13	.
O=c1c(O)c(-c2cc(O)c(O)c(O)c2)oc2cc(O)cc(O)c12	.	-18	13	-8	27*	90*	55*
COc1cc(C=NNc2ccc(S(=O)(=O)Nc3ccccc3C(=O)O)cc2[N+](=O)[O-])ccc1O	.	0	33	.	19*	55*	38
Cc1ccccc1NC(=O)C(C)n1c2ccccc2c2nc(=O)cc(C)n21 (centres undefined)	2	-1	1	16	0	13	.
O=C(C1CCCN(S(=O)(=O)c2cccc3nonc23)C1)N1CCN(c2ccccc2Cl)CC1 (centres undefined)	35	8	-5	10	-1	47*	35
O=C(CSc1nnc(COc2ccc(Cl)cc2)o1)NC1CC2CCC1C2 (centres undefined)	2	.	1	.	-1	46*	36
CCOC(=O)c1ccccc1NC(=O)c1ccc2nccnc2c1	8	1	-13	-1	-1	5	.
O=C(Cc1ccc(Cl)cc1)NNC(=O)C1CC=CCC1C(=O)O (centres undefined)	-6	.	-17	.	.	3	.
Cc1ccc(-c2csc(=Nc3cccnc3)n2CCCN2CCCC2=O)cc1C	-55	-4	-38	19	-6	49*	54*
CC(=O)N1CCN(c2ccc(NCc3cccc4ccccc34)cc2)CC1	-13	3	14	.	-1	78*	62*
COc1cc(NC(C)CCCN)c2ncccc2c1 (centres undefined)	33	121*	105*	.	2	57*	39
O=C(C1=C[C@@H](c2ccc(Br)cc2)C[C@@H](OCc2ccc(CO)cc2)O1)N1CCOCC1	3	10	2	30	1	44*	51*
COc1cc(NCCCCCCCN)c2ncccc2c1	47	13	54	6	2	55*	31
CC[C@@H](C(=O)[C@@H](C)[C@@H](O)[C@H](C)[C@@H]1O[C@@H]([C@@H](CC)C(=O)O)CC[C@@H]1C)[C@H]1O[C@]2(C=C[C@@H](O)[C@]3(CC[C@@](C)([C@H]4CC[C@](O)(CC)[C@H](C)O4)O3)O2)[C@H](C)C[C@@H]1C	.	.	.	.	-1	.	.
CN(CC(=O)Nc1ccc(Cl)cc1)C(=O)c1cccc(S(=O)(=O)N2CCN(Cc3ccccc3)CC2)c1	19	40	4	.	1	55*	68*
CN(Cc1cccc(Cl)c1Cl)C(=O)c1cc(S(=O)(=O)N2CCOCC2)ccc1F	.	-16	-8	.	-2	38	.
Cc1ccc(N2CC(C(=O)N/N=C/c3cccc([N+](=O)[O-])c3)CC2=O)cc1 (centres undefined)	10	4	-6	47	-4	0	.
